SMARCA2 activ: SMARCA2 (BRM) function activators, primary screen, cell-based, luminescence, high throughput; MG213 cells, MMTV-luciferase reporter, dexamethasone, overnight; activation, % at 9.1 µM; 1% of 370,000 active; in the data active means activation above about 7.8%;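 further: 0% = vehicle wells and 100% = reference activator wells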
MC4R ag barr: MC4R agonists recruiting beta-arrestin, primary screen, cell-based, luminescence, agonist arm of biased-ligand search | U2OS MC4R beta-arrestin complementation; percent of melanotan II response, DMSO zero | AID 540308, 2011 | Melanocortin receptor 4 (Homo sapiens), P32245 | 0.98% of 360,000 active | activation, % at 8.9 µM;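 active means activation above a per-plate cutoff, the mean activation of sample wells on that plate plus 3 SD, cut at about 8% in these data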
Target sequence (P32245 whole entry, looked up): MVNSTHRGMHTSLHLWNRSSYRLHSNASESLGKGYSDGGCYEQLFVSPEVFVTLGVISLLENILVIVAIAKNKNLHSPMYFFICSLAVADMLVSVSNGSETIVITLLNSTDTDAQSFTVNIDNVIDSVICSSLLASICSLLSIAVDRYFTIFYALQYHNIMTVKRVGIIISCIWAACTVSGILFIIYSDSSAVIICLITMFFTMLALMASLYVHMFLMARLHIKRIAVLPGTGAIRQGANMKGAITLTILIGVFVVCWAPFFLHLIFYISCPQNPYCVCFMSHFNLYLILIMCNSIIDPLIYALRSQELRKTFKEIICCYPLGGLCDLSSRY
MC4R antag cAMP: MC4R antagonists of cAMP signaling, primary screen, cell-based, TR-FRET, antagonist arm of biased-ligand search | Melanocortin receptor 4 (Homo sapiens), P32245 | MC4R-expressing cells, MTII-stimulated cAMP, LANCE TR-FRET | inhibition, % at 6.5 µM | 0.48% of 360,000 active;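 active means inhibition above its plate's cutoff, the mean of tested wells on that plate plus 3 SD, cut at about 29% in these data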;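 further: 0% = Melanotan II alone and 100% = Melanotan II plus saturating MCL0020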
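Assay system: U2OS-MC4R stable cell line; Also added: Melanotan II; Technique: Eu-cAMP/anti-cAMP TR-FRET, emission 671 nm; Times: 30-min compound, 1-h challenge, 1-h detection, room temperature.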
CFTR F508del cor: F508del CFTR correction, initial screen, CFBE line, single point. CFBE cells, YFP halide quenching; stimulated with forskolin plus potentiator P3; % fluorescence drop versus neutral controls. activity (quench increase), % at 7.58 µM. 0.36% of 350,000 active. AID 720511, 2013;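 active means mean added fluorescence quench of at least 8% versus neutral control, with both replicates also reaching 8%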;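 further: cells transiently co-express mutant CFTR-F508del with the halide-sensitive YFP; corrector assay measuring rescue of mutant channel to the surface after 24 h compound exposure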
* marks the source's active call; other numbers are inactive results; / = no result shown; ! = repeats disagree. This is a sample that favours compounds with a hit; in the whole collection about 2.1% have one here.

SMILES	SMARCA2 activ	MC4R ag barr	MC4R antag cAMP	CFTR F508del cor
COc1ccc(/C=N\NC(=O)c2ccc(-c3ccccc3)cc2)cc1COC(C)=O	-3	9.1*	0	2
O=C(Nc1ccncc1)C1c2ccccc2Oc2ccccc21	0	-3	-2	/
COCCCN=C1NN=C(c2cc(C)n(-c3ccccc3)c2C)CS1	-5	-4	5	-5
C[C@@H]1CN([C@@H](C)CO)C(=O)Cc2cc(NC(=O)Nc3ccc(C(F)(F)F)cc3)ccc2O[C@@H]1CN(C)S(C)(=O)=O	/	/	/	-2
O=C(c1cc2ccccc2o1)N1CCN(S(=O)(=O)c2ccc(F)c(F)c2F)CC1	1	8.2*	3	-3
C[C@@H]1CN([C@H](C)CO)S(=O)(=O)c2ccc(C#Cc3cccc(F)c3)cc2O[C@@H]1CN(C)C(=O)NC1CCCCC1	/	/	/	10*
C/C=C/c1ccc([C@@H]2[C@@H](CO)N(C(=O)CN(C)C)C23CN(C(=O)C2CCCCC2)C3)cc1	/	/	/	-2
O=C(COc1ccc(/C=N/NC(=O)c2cc3ccccc3o2)cc1Br)Nc1ccccc1	2	53*	6	/
CN(C)CC(=O)N[C@H]1CC[C@H](CCNC(=O)C2CC2)O[C@H]1CO	/	/	/	1
O=C(C[C@@H]1CC[C@@H]2[C@H](COC[C@@H](O)CN2C(=O)Nc2ccc(Cl)c(Cl)c2)O1)NCc1ccncc1	/	/	/	-1
CCOC(=O)C1CCCN(c2nc3ccccc3nc2NS(=O)(=O)c2ccc(C)cc2)C1 (configuration not stated)	-1	2	5	21*
CC(=O)c1ccc(-c2cnc3c(NC=O)cc(-c4cccc(C(=O)N(C)C)c4)cn23)cc1	-1	3	-1	4
N#CCC(=O)N/N=C/c1cn(Cc2cccc3ccccc23)c2ccccc12	0	-1	10	11*
CN(Cc1cnc2nc(N)nc(N)c2n1)c1ccc(C(=O)NC(CCC(=O)O)C(=O)O)c2ccccc12 (configuration not stated)	-4	0	-7	11*
O=C(NC1CCCCC1)C(c1cccnc1)N(C(=O)CCl)c1cccc(Cl)c1 (configuration not stated)	-13	13*	4	2
CC(C)c1ccc(CN2CCN(S(=O)(=O)c3ccc(Cl)s3)CC2)cc1	-1	-2	1	30*
O=C(c1ccccc1F)N1CC[C@@H]2[C@H](CO)Nc3ccc(Br)cc3[C@@H]21	/	/	/	12*
Cc1cccn2cc(-c3ccc(NC(=O)Cc4ccccc4)cc3)nc12	-2	9.3*	3	-1
Cc1cc(C)nc(N2CCCC(C(=O)Nc3cccc(Cl)c3)C2)n1 (configuration not stated)	3	8.4*	20	1
COc1ccc([C@H]2CC(=O)C[C@@H](CCn3cc(-c4ccccc4)nn3)O2)cc1	0	/	/	-2
Cn1cnnc1SCC(=O)Nc1ccc2nc(SCc3ccccc3Cl)sc2c1	1	0	17	/
COCCCN=C1NN=C(c2cc(C)n(Cc3ccccc3Cl)c2C)CS1	-1	-4	-16	9.1*
CC(C)NC(=O)Nc1cccc2c1O[C@H](CN(C)Cc1ccc3c(c1)OCO3)[C@@H](C)CN([C@@H](C)CO)C2=O	/	/	/	1
CO[C@H](CN(C)C(=O)C1CCOCC1)[C@H](C)CN(C(=O)Nc1ccc(C(F)(F)F)cc1)[C@H](C)CO	/	/	/	0
O=C(C[C@H]1CC[C@@H]2[C@H](COC[C@H](O)CN2C(=O)c2ccccc2)O1)NCc1cccc(F)c1	/	/	/	0
SMILES	SMARCA2 activ	MC4R ag barr	MC4R antag cAMP	CFTR F508del cor
COc1ccc(C(=O)OCC(=O)N2C(C)CCCC2C)cc1S(=O)(=O)N1CCOCC1 (configuration not stated)	-2	0	3	11*
O=C1C=C(c2ccc3ncccc3c2)C[C@@H](c2ccc3c(c2)OCO3)C1	-1	-1	-15	9.8*
CCCC(=O)NC(=S)Nc1cccc(NC(=O)c2ccccc2)c1	1	1	0	-3
COc1ccc(NC(=O)CCC(=O)OCC(=O)c2ccc(Oc3ccc([N+](=O)[O-])cc3)cc2)cc1	1	-1	-3	/
Cc1ccc(SCC(=O)Nc2ccc(-c3nc4ccccc4[nH]3)cc2)cc1	-2	8.3*	5	-5
COc1ccc(OC)c(Nc2c3ccccc3nc3ccccc23)c1	-1	-1	-6	-1
COc1ccccc1-c1cc(C(=O)Nc2ccccc2SC)no1	0	8.7*	-8	/
CC(C)NC(=O)N1CC2(C1)[C@@H](c1ccccc1)[C@@H](CO)N2C(=O)C1CC1	/	/	/	-3
O=C(Cc1ccccn1)N[C@H]1CC[C@H](CCNC(=O)c2cc(Cl)cc(Cl)c2)O[C@@H]1CO	/	/	/	2
C[C@@H]1CN([C@H](C)CO)C(=O)c2cccc(NC(=O)Nc3ccccc3)c2O[C@@H]1CN(C)Cc1ccc(-c2ccccc2)cc1	/	/	/	0
O=C(C[C@@H]1CC[C@H](NC(=O)C2CCOCC2)[C@H](CO)O1)Nc1ccc(-c2ccccc2)cc1	/	/	/	1
COc1ccc(CN(C)C[C@@H]2OCCCC[C@@H](C)Oc3ccc(NC(=O)C4CCCCC4)cc3C(=O)N([C@@H](C)CO)C[C@@H]2C)cc1	/	/	/	-1
Clc1ccccc1-c1nn2c(-c3cc(-c4ccccc4)n[nH]3)nnc2s1	-2	/	/	/
Cc1cccc(CN2C(=O)N/C(=C/c3ccc(C)s3)C2=O)c1	2	9.2*	-15	/
CC(C)NC(=O)Nc1ccc2c(c1)C(=O)N([C@H](C)CO)C[C@H](C)[C@@H](CN(C)S(=O)(=O)c1ccc(F)cc1)OCCCC[C@@H](C)O2	/	/	/	0
Clc1cc(Br)ccc1OCCCNCc1ccccc1	-2	8.8*	3	/
COC(=O)Cc1c(O)ccn(Cc2ccc(Cl)c(Cl)c2)c1=O	3	-2	-4	14*
COc1ccc(NC(=O)c2ccc(NC(=O)c3nc4nccc(C)n4n3)cc2)cc1	-3	0	14	27*
CCC(C)(C)c1ccc(OCCCC[n+]2cccc(C)c2)c(C(C)(C)CC)c1	-14	19*	11	4
O=Cc1ccccc1OCc1ccc2c(c1)OCO2	-1	-2	-25	11*
COc1ccc(NC(=O)c2ccc3ccccc3c2)cc1	6	8.8*	10	1
C[C@H](NC(=O)[C@H]1[C@H](CO)[C@H]2Cn3c(ccc(-c4ccccc4)c3=O)[C@@H]1N2C)c1ccccc1	/	/	/	-3
N#CCC(=O)N/N=C/c1cn(Cc2ccc(Cl)c(Cl)c2)c2ccccc12	-2	20*	-8	-1
COCCNC(=O)C[C@H]1CC[C@H](NC(=O)NC2CCCCC2)[C@@H](CO)O1	/	/	/	-1
Cc1c(Cl)cccc1NC(=O)COC(=O)CCc1nc2ccccc2n1-c1ccccc1	4	8.3*	14	/
Cc1csc(NC(=O)COc2ccc3c(C)cc(=O)oc3c2)n1	-2	9.4*	-9	3

Screening data as filed in PubChem.
